{"source": "paper PMC2635340", "about": "(Neuropharmacology, 2008)", "key": {"[1]": {"target": "T1, 5-HT1AR (Homo sapiens, UniProt P08908)", "T1 sequence (P08908 1-422)": "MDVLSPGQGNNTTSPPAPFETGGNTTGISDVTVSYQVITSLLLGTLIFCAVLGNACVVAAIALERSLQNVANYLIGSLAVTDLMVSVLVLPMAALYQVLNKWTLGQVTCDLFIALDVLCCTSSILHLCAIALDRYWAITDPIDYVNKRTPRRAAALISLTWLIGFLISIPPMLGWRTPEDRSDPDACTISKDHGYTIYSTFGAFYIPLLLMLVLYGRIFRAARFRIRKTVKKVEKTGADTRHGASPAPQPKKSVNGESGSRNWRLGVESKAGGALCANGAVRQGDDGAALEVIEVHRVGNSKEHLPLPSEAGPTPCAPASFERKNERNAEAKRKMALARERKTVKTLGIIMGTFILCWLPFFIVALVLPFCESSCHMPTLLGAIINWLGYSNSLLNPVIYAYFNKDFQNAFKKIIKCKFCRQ", "assay": "ERK1/2 activation", "assay_type": "cell-based", "procedure,_shortened": "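HEK293 cells stably expressing human 5-HT1AR (clonal, selected with G418 or hygromycin) were kept in 100 μg/ml selection antibiotic and then serum-starved in serum-free DMEM for at least 24 h. Agonist (10−10–10−4 M) was applied for 5 min; selected concentrations ran 5 min–1 h. Lysates (equal protein) were resolved by 10% SDS-PAGE. Parallel blots were probed for phospho-ERK1/2 and total ERK1/2, read by ECL densitometry with background subtracted. Serum was the positive control.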"}, "[2]": {"target": "5-HT2AR (Homo sapiens, UniProt P28223)", "sequence (P28223 whole entry)": "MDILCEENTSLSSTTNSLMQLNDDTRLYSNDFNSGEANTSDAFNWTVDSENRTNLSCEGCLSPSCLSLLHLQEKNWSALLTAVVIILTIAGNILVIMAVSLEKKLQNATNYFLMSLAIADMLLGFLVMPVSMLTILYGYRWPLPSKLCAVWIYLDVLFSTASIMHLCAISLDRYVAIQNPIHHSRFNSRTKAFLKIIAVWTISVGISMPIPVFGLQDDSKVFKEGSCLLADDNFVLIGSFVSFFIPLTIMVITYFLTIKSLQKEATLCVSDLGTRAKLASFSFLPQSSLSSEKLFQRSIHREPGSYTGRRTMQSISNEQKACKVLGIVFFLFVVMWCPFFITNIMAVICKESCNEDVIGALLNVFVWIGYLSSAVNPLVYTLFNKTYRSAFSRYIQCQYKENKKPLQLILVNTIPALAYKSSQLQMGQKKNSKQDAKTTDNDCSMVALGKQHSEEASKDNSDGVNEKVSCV", "assay": "ERK1/2 activation", "assay_type": "cell-based"}, "[3]": {"target": "5-HT1A and 5-HT2A receptors (Homo sapiens, UniProt P28223)", "sequence (P28223 whole entry)": "as above", "assay_type": "cell-based", "details": "50 nM, 2 hours exposure before TCB-2 alone or TCB-2 and Xaliproden HCl"}, "[4]": {"target": "T2, human 5-HT1A receptors (Homo sapiens, UniProt P08908)", "T2 sequence (P08908 1-422)": "T1 sequence (P08908 1-422)", "assay": "Saturation isotherm radioligand binding, 5-HT1A receptor", "details": "membranes, geometric mean ± SD, n = 3", "procedure,_shortened": "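HEK293 membranes (5-HT1AR alone or with 5-HT2AR) were prepared by EDTA detachment, hypotonic lysis (5 mM Tris/MgCl2, pH 7.4) and 35,000g spins. They were incubated with [3H]MPPF in 50 mM Tris, pH 7.4, at 25 °C for 1.5 h, with excess NAN-190 defining nonspecific binding. Bound ligand was collected on PEI-treated GF/C filters and counted. Triplicate points; Kd and Bmax came from saturation isotherms, three experiments.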"}, "[5]": {"target": "human 5-HT2A receptors (Homo sapiens, UniProt P28223)", "sequence (P28223 whole entry)": "as above", "assay": "Saturation isotherm radioligand binding, 5-HT2A receptor", "details": "membranes, geometric mean ± SD, n = 3", "procedure,_shortened": "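HEK293 membranes (5-HT2AR alone or with 5-HT1AR) were prepared by EDTA detachment, hypotonic lysis and 35,000g centrifugation. Saturation binding used [3H]MSP (0.3–10 nM) in 50 mM Tris, pH 7.4, for 1.5 h at 25 °C, with excess mianserin defining nonspecific binding. Samples were filtered on PEI-treated GF/C filters and counted by scintillation, with protein measured by BCA. Triplicate points; Kd and Bmax were fitted from isotherms, geometric mean of three experiments.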"}, "[6]": {"details": "HEK293 cell line 5-HT1A+2AR co-expressing"}}, "note": "Counter-ions that a name gives are not always drawn.", "data": [{"smiles": "FC(F)(F)c1cccc(C2=CCN(CCc3ccc4ccccc4c3)CC2)c1", "note": "[Xaliproden HCl, Xaliproden hydrochloride]", "values": [{"measurement": "Time-course pattern of ERK1/2 activation", "setting": "[1]; 5-HT1AR agonist, HEK293 cells", "result": "transient activation"}, {"measurement": "Minimal concentration required to obtain observed ERK activation", "setting": "[1]; 5-HT1AR cells, dose-response, 5 min", "result": 100, "unit": "nM"}]}, {"smiles": "O=C(c1ccc(F)cc1)C1CCN(CCn2c(=O)[nH]c3ccccc3c2=O)CC1", "note": "[Ketanserin]", "values": [{"measurement": "Fraction of initial ERK activation observed", "setting": "[2]; 50 nM Ketanserin present, 5-HT2AR clone", "result": "about half"}, {"measurement": "Effect on agonist-induced ERK response", "setting": "[3]", "result": "switched it from sustained to transient"}]}, {"smiles": "COc1ccccc1N1CCN(CCN(C(=O)c2ccc(F)cc2)c2ccccn2)CC1", "note": "[[3H] MPPF, 4-(2′-Methoxy)-phenyl-1-[2′-(N-2″-pyridinyl)-p-fluorobenzamido]ethyl-piperazine]", "values": [{"measurement": "Bmax", "setting": "[4]; [6]", "result": "8.37 ± 4.14", "unit": "pmol/mg"}, {"measurement": "Kd", "setting": "[4]; [6]", "result": "0.167 ± 0.013", "unit": "nM"}, {"measurement": "Bmax", "setting": "[4]; HEK293 cell line 5-HT1AR only", "result": "3.07 ± 1.67", "unit": "pmol/mg"}, {"measurement": "Kd", "setting": "[4]; HEK293 cell line 5-HT1AR only", "result": "0.267 ± 0.036", "unit": "nM"}]}, {"smiles": "CC(N)Cc1c[nH]c2ccc(O)cc12", "note": "(stereo not drawn) [α-methyl-5-HT]", "values": [{"measurement": "Time-course pattern of ERK activation", "setting": "[2]; 10μM, HEK293-h5-HT2A", "result": "sustained ERK activation"}]}, {"smiles": "CN1CN(c2ccccc2)C2(CCN(CCCC(=O)c3ccc(F)cc3)CC2)C1=O", "note": "[[3H] MSP, [^3H]methylspiperone]", "values": [{"measurement": "Bmax", "setting": "[5]; [6]", "result": "7.00 ± 1.05", "unit": "pmol/mg"}, {"measurement": "Kd", "setting": "[5]; [6]", "result": "0.725 ± 0.199", "unit": "nM"}, {"measurement": "Bmax", "setting": "[5]; HEK293 cell line 5-HT2AR only", "result": "4.17 ± 2.28", "unit": "pmol/mg"}, {"measurement": "Kd", "setting": "[5]; HEK293 cell line 5-HT2AR only", "result": "0.246 ± 0.042", "unit": "nM"}]}]}
